In brackets after ≈: the same amount, converted by molar mass.
Columns and labels:
[1] = Density measurement, apparent molar volume at infinite dilution in water; type: physicochemical; conditions: aqueous solution
Outline: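 Solution density was measured with a vibrating-tube densitometer calibrated with dry air and double-distilled water, with Peltier temperature control at ±0.01 K and density uncertainty 2.0 × 10−4 g cm−3. Apparent molar volumes were computed versus molality. Infinite-dilution values came from the Redlich–Mayer equation with empirical parameters Sv and Bv.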

[2] = Octanol–water partition coefficient, shake-flask method; type: physicochemical
Outline: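 Shake-flask partitioning was run at 25 and 37 °C in water, SGF (pH 1.2), SIF (pH 6.8) or SBF (pH 7.4). Fluids were prepared per USP without enzyme and pre-saturated with n-octanol (24 h shaking, 24 h separation). Test compound in buffer-saturated octanol (5 mL) was shaken 24 h with 5 mL octanol-saturated buffer, then centrifuged 10 min. The octanol phase was read by UV at 200 nm, and log Ko/w = log Co/(C−Co).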

[3] = test system: Candida albicans ATCC10231; test: Antimicrobial activity, broth dilution MIC; type: cell-based
[4] = Thermal stability by TG/DTG; type: physicochemical; conditions: first decomposition process, 10 K min^−1, argon
Outline: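 Simultaneous thermal analysis ran from 30–500 °C at 10 K min−1 on 3–5 mg sample in an Al2O3 crucible, with α-Al2O3 as reference. Argon served as protective gas at 20 mL min−1 and as purge gas at 60 mL min−1.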

[5] = test system: Escherichia coli ATCC25922; test: Antibacterial activity, broth dilution MIC; type: cell-based
[6] = test system: human lung cancer cell line A549; test: Cell toxicity assay, MTT; type: cell-based
[7] = Aggregation in water by electrical conductivity; type: physicochemical; conditions: for cmc: conductivity, water; for ionization degree α: micelle (cmc); for ΔG^0m / ΔH^0m / ΔS^0m / −TΔS^0m: micellization (cmc)
Outline: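 Conductivity of aqueous test compound solutions was measured with a digital conductivity meter and electrode, calibrated against standard KCl, with a thermostat holding ±0.02 K and ±3% relative uncertainty. cmc and cac were taken from the break points, found by fitting the Aguiar equation. α came from the ratio of post- to pre-transition slopes (A2/A1), and micellization thermodynamic functions from the mass action model.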

[8] = Steady-state fluorescence with pyrene probe; type: physicochemical; conditions: 298.15 K; for cmc: Fluorescence (pyrene I1/I3), water; for N agg (aggregation number): ST = 2.5 cmc, fluorescence quenching with CPC
Outline: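 Pyrene (1 μM) served as probe at 298.15 K. Excitation was 335 nm, emission 355–650 nm, slits 2.5 nm, 700 V, 240 nm min−1, in a 1 cm quartz cuvette. cmc came from a Boltzmann fit of I1/I3 (373/384 nm). For Nagg, test compound at 2.5 cmc was quenched with cetylpyridinium chloride at 0.2–1.0 × 10−4 mol dm−3, and Nagg was derived from linear ln(I0/I) versus [Q].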

[9] = Conductivity in low concentration region; type: physicochemical; conditions: in water
Outline: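 Conductivity of aqueous test compound solutions was measured at each temperature in double-distilled deionized water (0.8 − 1.0 × 10−4 S m−1 at 298.15 K). The digital meter and electrode were calibrated with standard KCl, and the thermostat held ±0.02 K; relative standard uncertainty was ±3%.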

[10] = test system: Staphylococcus aureus ATCC29213; test: Antibacterial activity, broth dilution MIC; type: cell-based; conditions: S. aureus, n = 3
[11] = test system: human hepatocellular carcinoma cell line HepG2; test: Cell toxicity assay, MTT; type: cell-based
[12] = test system: Cutibacterium acnes ATCC6919; test: Antibacterial activity, broth dilution MIC; type: cell-based
[13] = pH = 7.0 (ultrapure water), 25 °C
[14] = pH = 7.0 (ultrapure water), 37 °C

## CCCCCCCCC(=O)O.O=C1CCC[C@@H]2[C@H]3CCCN4CCC[C@@H](CN12)[C@@H]34 [[Mat][C9]]
[1]; 293.15 K
  Apparent molar volume at infinite dilution V^0 2,φ: 353.45 ± 0.11 cm^3 mol^−1
[1]; 298.15 K
  Apparent molar volume at infinite dilution V^0 2,φ: 355.41 ± 0.17 cm^3 mol^−1
[1]; 303.15 K
  Apparent molar volume at infinite dilution V^0 2,φ: 357.32 ± 0.16 cm^3 mol^−1
[1]; 308.15 K
  Apparent molar volume at infinite dilution V^0 2,φ: 360.15 ± 0.14 cm^3 mol^−1
[2]; pH = 1.2 (SGF), 25 °C
  Log K o/w: −0.33
[2]; pH = 1.2 (SGF), 37 °C
  Log K o/w: 0.14
[2]; pH = 6.8 (SIF), 25 °C
  Log K o/w: 0.02
[2]; pH = 6.8 (SIF), 37 °C
  Log K o/w: 0.34
[2]; [13]
  Log K o/w: 0.68
[2]; [14]
  Log K o/w: 0.81
[2]; pH = 7.4 (SBF), 25 °C
  Log K o/w: 0.96
[2]; pH = 7.4 (SBF), 37 °C
  Log K o/w: 1.12
[3]; C. albicans, n = 3
  MIC: 0.96 mM
[4]
  T onset (onset decomposition temperature): 196.3 °C
[5]; E. coli, n = 3
  MIC: 30.7 mM
[6]; A549, MTT, 24 h, n = 3
  IC50: 3.15 mM
[7]; 293.15 K
  cmc: 0.00449 mol/kg
  ionization degree α: 0.8848
  ΔG^0m: -6.121 kcal/mol
  ΔH^0m: -0.805 kcal/mol
  ΔS^0m: 75.88 J mol^−1 K^−1
  −TΔS^0m: -5.315 kcal/mol
[7]; 298.15 K
  cmc: 0.00459 mol/kg
  ionization degree α: 0.8890
  ΔG^0m: -6.188 kcal/mol
  ΔH^0m: -0.767 kcal/mol
  ΔS^0m: 76.06 J mol^−1 K^−1
  −TΔS^0m: -5.421 kcal/mol
[7]; 303.15 K
  cmc: 0.00467 mol/kg
  ionization degree α: 0.8957
  ΔG^0m: -6.243 kcal/mol
  ΔH^0m: -0.727 kcal/mol
  ΔS^0m: 76.13 J mol^−1 K^−1
  −TΔS^0m: -5.516 kcal/mol
[7]; 308.15 K
  cmc: 0.00475 mol/kg
  ionization degree α: 0.8931
  ΔG^0m: -6.348 kcal/mol
  ΔH^0m: -0.686 kcal/mol
  ΔS^0m: 76.88 J mol^−1 K^−1
  −TΔS^0m: -5.662 kcal/mol
[7]; 313.15 K
  cmc: 0.00483 mol/kg
  ionization degree α: 0.8922
  ΔG^0m: -6.446 kcal/mol
  ΔH^0m: -0.643 kcal/mol
  ΔS^0m: 77.53 J mol^−1 K^−1
  −TΔS^0m: -5.803 kcal/mol
[8]
  cmc: 0.00461 mol/kg
  N agg (aggregation number): 64
[9]; 298.15 K
  Association constant KA: 6.74 ± 0.44 dm^3 mol^−1
  Limiting molar conductivity Λ0: 47.11 ± 0.02 S cm^2 mol^−1
[9]; 303.15 K
  Association constant KA: 4.14 ± 0.68 dm^3 mol^−1
  Limiting molar conductivity Λ0: 52.90 ± 0.04 S cm^2 mol^−1
[9]; 308.15 K
  Association constant KA: 1.72 ± 1.03 dm^3 mol^−1
  Limiting molar conductivity Λ0: 59.10 ± 0.07 S cm^2 mol^−1
[10]
  MIC: 7.7 mM
[11]; HepG2, MTT, 24 h, n = 3
  IC50: 2.12 mM
[12]; C. acnes, n = 3
  MIC: 3.84 mM

## CCCCCCC(=O)O.O=C1CCC[C@@H]2[C@H]3CCCN4CCC[C@@H](CN12)[C@@H]34 [[Mat][C7]]
[1]; 293.15 K
  Apparent molar volume at infinite dilution V^0 2,φ: 321.56 ± 0.09 cm^3 mol^−1
[1]; 298.15 K
  Apparent molar volume at infinite dilution V^0 2,φ: 323.31 ± 0.11 cm^3 mol^−1
[1]; 303.15 K
  Apparent molar volume at infinite dilution V^0 2,φ: 324.72 ± 0.10 cm^3 mol^−1
[1]; 308.15 K
  Apparent molar volume at infinite dilution V^0 2,φ: 326.82 ± 0.20 cm^3 mol^−1
[2]; pH = 1.2 (SGF), 25 °C
  Log K o/w: −0.36
[2]; pH = 1.2 (SGF), 37 °C
  Log K o/w: 0.07
[2]; pH = 6.8 (SIF), 25 °C
  Log K o/w: 0.01
[2]; pH = 6.8 (SIF), 37 °C
  Log K o/w: 0.25
[2]; [13]
  Log K o/w: 0.42
[2]; [14]
  Log K o/w: 0.69
[2]; pH = 7.4 (SBF), 25 °C
  Log K o/w: 0.83
[2]; pH = 7.4 (SBF), 37 °C
  Log K o/w: 1.01
[3]; C. albicans, n = 3
  MIC: 66.0 mM
[4]
  T onset (onset decomposition temperature): 185.5 °C
[5]; E. coli, n = 3
  MIC: 33.0 mM
[6]; A549, MTT, 24 h, n = 3
  IC50: 14 mM
[7]; 293.15 K
  cmc: 0.00511 mol/kg
  ionization degree α: 0.8986
  ΔG^0m: -5.961 kcal/mol
  ΔH^0m: -0.956 kcal/mol
  ΔS^0m: 71.43 J mol^−1 K^−1
  −TΔS^0m: -5.005 kcal/mol
[7]; 298.15 K
  cmc: 0.00524 mol/kg
  ionization degree α: 0.8976
  ΔG^0m: -6.054 kcal/mol
  ΔH^0m: -0.92 kcal/mol
  ΔS^0m: 72.03 J mol^−1 K^−1
  −TΔS^0m: -5.134 kcal/mol
[7]; 303.15 K
  cmc: 0.00536 mol/kg
  ionization degree α: 0.8989
  ΔG^0m: -6.133 kcal/mol
  ΔH^0m: -0.88 kcal/mol
  ΔS^0m: 72.51 J mol^−1 K^−1
  −TΔS^0m: -5.253 kcal/mol
[7]; 308.15 K
  cmc: 0.00549 mol/kg
  ionization degree α: 0.8927
  ΔG^0m: -6.252 kcal/mol
  ΔH^0m: -0.839 kcal/mol
  ΔS^0m: 73.51 J mol^−1 K^−1
  −TΔS^0m: -5.413 kcal/mol
[7]; 313.15 K
  cmc: 0.00558 mol/kg
  ionization degree α: 0.8987
  ΔG^0m: -6.31 kcal/mol
  ΔH^0m: -0.786 kcal/mol
  ΔS^0m: 73.80 J mol^−1 K^−1
  −TΔS^0m: -5.523 kcal/mol
[8]
  cmc: 0.00554 mol/kg
  N agg (aggregation number): 25
[9]; 298.15 K
  Association constant KA: 6.11 ± 0.61 dm^3 mol^−1
  Limiting molar conductivity Λ0: 47.78 ± 0.03 S cm^2 mol^−1
[9]; 303.15 K
  Association constant KA: 3.91 ± 0.48 dm^3 mol^−1
  Limiting molar conductivity Λ0: 52.96 ± 0.03 S cm^2 mol^−1
[9]; 308.15 K
  Association constant KA: 1.53 ± 0.37 dm^3 mol^−1
  Limiting molar conductivity Λ0: 59.37 ± 0.03 S cm^2 mol^−1
[10]
  MIC: 132.1 mM
[11]; HepG2, MTT, 24 h, n = 3
  IC50: 4.47 mM
[12]; C. acnes, n = 3
  MIC: 66.0 mM

## O=C1CCC[C@@H]2[C@H]3CCCN4CCC[C@@H](CN12)[C@@H]34 [Matrine, reference compound]
[3]; Candida albicans, ATCC10231
  MIC: 25.2 mM (≈ 6.26 mg/mL)
[5]; Escherichia coli, ATCC25922
  MIC: 50.3 mM (≈ 12.5 mg/mL)
[6]; Homo sapiens, A549, 24 h
  IC50: 11.8 mM
[11]; Homo sapiens, HepG2, 24 h
  IC50: 4.27 mM
[12]; Cutibacterium acnes, ATCC6919
  MIC: 50.3 mM (≈ 12.5 mg/mL)
